Common to all, as to type: cell-based, Chinese hamster
The subject of one experiment is pgs A-745 cells. In words: Cellular uptake of peptide-horseradish peroxidase. The settings on record: pgs A-745 cells lacking surface GAGs; 240 ng/ml complex, 30 min, 37°C; TMB substrate, 405 nm; n=3.
In a further experiment the test system is wild-type CHO K1 cells. The experiment in a line: Cellular uptake of FITC-labeled peptides, flow cytometry and confocal microscopy. The settings on record: as stated in the abstract; cell type not stated. Put shortly: (§1)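 CHO K1 wild-type and GAG-deficient mutants were grown in DMEM/F12 with 10% FBS at 37 °C. At ~75% confluence (48 h after seeding), cells were exposed to 20 μM FITC-labelled peptide for 2 h at 37 °C, then trypsinised, washed and analysed by flow cytometry. Dead cells (7-AAD-positive) were gated out, ≥5,000 events were collected and uptake was expressed relative to wild-type. Confocal imaging used a ~0.40 micron mid Z-section. Triplicates, mean ± S.D., t test.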
(In general: In flow cytometry, cells or beads pass a laser one at a time.)

The test system of experiment [1] is pgs D-677 cells (heparan sulfate-defective CHO K1 mutant). The description is as above. The conditions noted are these: deduced from uptake in pgs D-677 versus wt CHO K1; 20 μM, 2 h, 37°C. Put shortly: as §1
The test system of experiment [2] is pgs F-17 cells (2-O-sulfation-defective CHO K1 mutant). The experiment in a line: Cellular uptake of FITC-labeled peptides, flow cytometry. The conditions noted are these: 20 μM FITC-labeled peptide, 2 h, 37°C. In short, it runs like this:
(§2)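 Mutant and wild-type CHO K1 cells were seeded 48 h before use and treated at ~75% confluence with 20 μM FITC-labelled peptide in DMEM/F12 for 2 h at 37 °C. Cells were washed, trypsinised for 5 min and resuspended at 2×10⁶ cells/ml. 7-AAD (0.5 ng/μl final) excluded dead cells. Fluorescence was read with 488-nm excitation on ≥5,000 live events and compared with wild-type. Triplicates, mean ± S.D.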

In experiment [3] the test system is pgs C-605 cells (sulfate transporter-defective CHO K1 mutant). The description is as above. The settings on record: 20 μM FITC-labeled peptide, 2 h, 37°C. In short, it runs like this:
as §2

Entries after “also recorded” stand apart in the source; their conditions may differ. *: point of attachment. FITC = O=C1OC2(c3ccc(O)cc3Oc3cc(O)ccc32)c2ccc(NC(=S)*)cc21; Biotin = O=C1N[C@H]2[C@H](CS[C@H]2CCCCC(=O)*)N1; Ahx = NCCCCCC(=O)O

For the substance “{Biotin-Ahx}-KKGFYKKKQCRPSKGRKRGFCWAVDKYG-NH2 (cysteine pairing not given here) [KG-28]”, the “Uptake of complex into cells (peroxidase activity of cell extracts)” value with pgs A-745 cells was “abolished”. {FITC-Ahx}-KKGFYKKK-NH2 [KK-8]: the “Uptake activity retained within KW-22 (abstract)” value in the experiment on wild-type CHO K1 cells is recorded as “no uptake activity”.

Take “{FITC-Ahx}-KKGFYKKKQCRPSKGRKRGFCW-NH2 (cysteine pairing not given here) [KW-22]”: in experiment [1], the “Contribution of heparan sulfate to total uptake” value is ~ 38%. Besides, the “Cellular uptake compared with wt CHO K1” value in experiment [2] is on record as “comparable to that in wt cells; also recorded: barely affected”. Further, in experiment [3], the “Cellular fluorescence (uptake) compared with wt CHO K1” value was “comparable with that of the wt cells”.
